Laboratory results: ChEMBL document CHEMBL1143945, “N-phenethyl and N-naphthylmethyl isatins and analogues as in vitro cytotoxic agents” (Bioorg Med Chem, 2008)

Assays:
U-937 = experiment: Cytotoxicity against human U937 cells; format: functional, cell-based
Method in brief: (§1)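 ATCC lines kept in RPMI-1640 with 2 mM L-glutamine, sodium bicarbonate, 5% FCS at 37 °C, 5% CO2. Adherent cells trypsinized, and viable cells counted by Trypan blue on a hemocytometer before seeding. MTS (CellTiter 96 AQueous One) metabolic read-out. IC50 is 50% inhibition of metabolic activity from sigmoidal dose-response curves. Triplicates in at least two independent experiments.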

PC-3 = experiment: Cytotoxicity against human PC3 cells; format: functional, cell-based; method in brief: as §1
[1] = Inhibition of bovine neuronal tubulin polymerization for 20 mins; parameters: species or system Bos taurus
Method in brief: (§2)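 Purified bovine neuronal tubulin reaction mix from a commercial kit, run per the manufacturer. Compound or DMSO vehicle is added at varying concentrations. Polymerization is followed kinetically at 37 °C for 1 h by fluorescence, excitation 360 ± 10 nm and emission 440 ± 10 nm. IC50 is read at the 20 or 60 min time point. Duplicates in one experiment.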

A-375 = experiment: Cytotoxicity against human A375 cells; format: functional, cell-based; method in brief: as §1
HCT-116 = experiment: Cytotoxicity against human HCT116 cells; format: functional, cell-based; method in brief: as §1
MCF7 = experiment: Cytotoxicity against human MCF7 cells; format: functional, cell-based; method in brief: as §1
[2] = Inhibition of bovine neuronal tubulin polymerization for 60 mins; parameters: species or system Bos taurus; method in brief: as §2
MDA-MB-231 = experiment: Cytotoxicity against human MDA-MB-231 cells; format: functional, cell-based; method in brief: as §1
Jurkat = experiment: Cytotoxicity against human Jurkat cells; format: functional, cell-based; method in brief: as §1

IC50 [1] [nM] | IC50 [2] [nM] | Compound | IC50 (U-937) [nM] | IC50 (PC-3) [nM] | IC50 (A-375) [nM] | IC50 (HCT-116) [nM] | IC50 (MCF7) [nM] | IC50 (MDA-MB-231) [nM] | IC50 (Jurkat) [nM]
– | – | O=C(CN1C(=O)C(=O)c2cc(Br)cc(Br)c21)c1ccc(Br)cc1 | 9180 | – | – | – | – | – | –
– | – | O=C(CN1C(=O)C(=O)c2cc(Br)cc(Br)c21)c1cccc(Br)c1 | 6360 | – | – | – | – | – | –
2870 | 6470 | O=C1C(=O)N(Cc2ccc3ccccc3c2)c2c(Br)cc(Br)cc21 | 740 | 2290 | 6560 | 1510 | 3500 | 2560 | 410
– | – | COc1ccc(CCN2C(=O)C(=O)c3cc(Br)cc(Br)c32)cc1 | 2350 | – | – | – | – | 4510 | 2660
– | – | O=C(CN1C(=O)C(=O)c2cc(Br)cc(Br)c21)c1ccccc1 | 9970 | – | – | – | – | – | –
4040 | 6600 | O=C1C(=O)N(CCc2ccccc2)c2c(Br)cc(Br)cc21 | 780 | – | – | – | – | 4350 | 1520
– | – | O=C1C(=O)N(CCc2ccc(Br)cc2)c2c(Br)cc(Br)cc21 | 880 | 2210 | 4340 | 1620 | 6020 | 2010 | 1150
– | – | COc1cccc(CCN2C(=O)C(=O)c3cc(Br)cc(Br)c32)c1 | 1070 | – | – | – | – | 5240 | 2000
– | – | O=C1C(=O)N(CCc2cccc(Br)c2)c2c(Br)cc(Br)cc21 | 780 | 2090 | 3440 | 1410 | 4040 | 2720 | 1210
4710 | 12000 | O=C1C(=O)N(Cc2cccc3ccccc23)c2c(Br)cc(Br)cc21 | 190 | 1440 | 3950 | 1150 | 7710 | 2490 | 910
– | – | COc1cccc(C(=O)CN2C(=O)C(=O)c3cc(Br)cc(Br)c32)c1 | 4700 | – | – | – | – | – | –
– | – | COc1ccc(C(=O)CN2C(=O)C(=O)c3cc(Br)cc(Br)c32)cc1 | 5320 | – | – | – | – | – | –
950 | 1660 | CC[C@]1(O)C[C@@H]2CN(CCc3c([nH]c4ccccc34)[C@@](C(=O)OC)(c3cc4c(cc3OC)N(C)[C@H]3[C@@](O)(C(=O)OC)[C@H](OC(C)=O)[C@]5(CC)C=CCN6CC[C@]43[C@@H]65)C2)C1 [VINBLASTINE] | – | – | – | – | – | – | –
